Source: PMC4160068 (ACS chemical biology, 2014)
pIC50: −log10 of the molar value.

Experiments:
[1] = test system: A375 and SKMEL5 parental cells; assay: MTS viability of parental BRAF-mutant melanoma cells under PLX4032; type: cell-based; conditions: concentrations in which PLX-R derivative lines grew
PKCδ = PKCδ (Homo sapiens, UniProt Q05655); assay: In vitro kinase assay, PKCδ; type: biochemical
[2] = test system: melanoma cell lines with NRAS mutations (SBcl2, FM6, SKMEL2, WM1366, WM1361A, WM852); assay: MTS cell survival assay in NRAS-mutant melanoma lines; type: cell-based; conditions: 24, 48, 72 hr
Summary of the method: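 Cell lines carrying NRAS Q61 mutations (SBcl2, FM6, SKMEL2, WM1366, WM1361A, WM852) exposed to test compounds at 2 or 5 µM, or 0.2 or 0.5 µM (0.1 and 2 µM also in SBcl2). MTS read at 24, 48 and 72 hr. Controls: DMSO vehicle and 2 µM negative control compound. Mean of triplicates ± SD; p versus DMSO at 72 hr.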

SBcl2 melanoma cells = assay: Clonogenic colony assay; type: cell-based; conditions: SBcl2, 1 µM, 48 hr of drug exposure, then 8 days without inhibitor
Summary of the method: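 SBcl2 cells exposed to test compound at 1 µM for 0, 12, 24 or 48 hr. Equal numbers of viable cells from each condition then replated at low density and grown 8 days in inhibitor-free medium. Colony-forming ability compared across exposure times.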

[3] = test system: caspase 3/7 in SBcl2 cells; assay: Caspase 3/7 activity assay; type: cell-based; conditions: SBcl2, 5 µM, 24 hr
SBcl2 cells = assay: DNA fragmentation; type: cell-based; conditions: 24 hr
Summary of the method: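 SBcl2 cells treated 24 hr with test compound (5 or 0.5 µM) alone, or at 0.5 µM together with pan-caspase inhibitor Z-VAD-FMK (100 µM). Sub-G1 (fragmented DNA) fraction measured by flow cytometry. Mean of duplicates with SD.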

[4] = cited from earlier work
mice = conditions: administered orally or intraperitoneally to mice; cited from earlier work
[5] = test system: normal primary cells or cell lines; conditions: at the concentrations employed herein; cited from earlier work
[6] = test system: cancer cells with activation of RAS or RAS signaling; assay: "Ras-specific" cytotoxicity
[7] = test system: MKK4-JNK-H2AX pathway in SBcl2 cells; assay: Immunoblot analysis of JNK pathway signaling; type: cell-based; conditions: pre-treatment 50 µM, data not shown

Sequence of PKCδ (Q05655 whole entry): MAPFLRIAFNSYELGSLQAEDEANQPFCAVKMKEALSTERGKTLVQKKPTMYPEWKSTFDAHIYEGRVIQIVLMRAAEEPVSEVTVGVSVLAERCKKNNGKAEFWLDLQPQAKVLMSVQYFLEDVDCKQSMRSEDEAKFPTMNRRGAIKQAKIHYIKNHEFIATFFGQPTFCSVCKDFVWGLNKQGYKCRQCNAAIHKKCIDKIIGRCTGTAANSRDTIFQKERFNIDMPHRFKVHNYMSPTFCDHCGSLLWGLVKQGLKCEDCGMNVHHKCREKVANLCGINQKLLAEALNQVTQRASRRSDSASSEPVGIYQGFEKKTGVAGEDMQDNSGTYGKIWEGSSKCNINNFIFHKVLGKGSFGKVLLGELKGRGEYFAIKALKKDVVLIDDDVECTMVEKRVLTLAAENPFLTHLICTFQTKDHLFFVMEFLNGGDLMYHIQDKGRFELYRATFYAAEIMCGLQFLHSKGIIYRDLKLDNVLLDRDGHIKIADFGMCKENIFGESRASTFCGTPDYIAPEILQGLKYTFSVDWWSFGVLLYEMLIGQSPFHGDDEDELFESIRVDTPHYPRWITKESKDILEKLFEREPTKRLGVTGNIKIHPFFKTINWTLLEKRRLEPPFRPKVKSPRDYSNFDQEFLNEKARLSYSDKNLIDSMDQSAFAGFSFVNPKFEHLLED

## CCCS(=O)(=O)Nc1ccc(F)c(C(=O)c2c[nH]c3ncc(-c4ccc(Cl)cc4)cc23)c1F [PLX4032, vemurafenib]
[1]
  Cytotoxicity to parental cells: cytotoxic

## CC(=O)c1c(O)c(C)c(O)c(Cc2c(O)c3c(c(C(=O)/C=C/c4ccccc4)c2O)OC(C)(C)C=C3)c1O [Rottlerin, rottlerin]
PKCδ; PKCδ IC50, in vitro kinase assay
  pIC50: 5.30 to 5.52
PKCδ; PKCδ over PKCα
  PKCδ/PKCα Selectivity: 28-fold
[2]; 2 µM
  Cell proliferation (MTS): intermediate inhibitory effects
[2]; 5 µM
  Cell proliferation (MTS): consistently inhibited proliferation of all cell lines
SBcl2 melanoma cells
  Reduction in the number of colonies: approximately 40 fold
[3]
  Increase in caspase 3/7 activity vs vehicle (DMSO): 5 fold
SBcl2 cells; SBcl2, 5 µM
  Proportion of sub-G1 population (fragmented DNA): significantly higher
[4]
  Aqueous solubility: moderate
mice
  Tolerability: well-tolerated
[5]
  Cytostatic or cytotoxic effect on normal cells: not cytostatic or cytotoxic
[6]
  "Ras-specific" Cytotoxicity: 3 to 5 µM

## carbobenzoxy-valyl-alanyl-aspartyl-[Omethyl]-fluoromethylketone [Z-VAD-FMK]
SBcl2 cells; SBcl2 pretreated with 100 µM, B106 0.5 µM
  B106-induced DNA fragmentation: significantly abrogated
[7]
  B106-induced caspase 3 cleavage (immunoblot): prevented
